Assay results pooled from the literature.
Target: Cyclin-dependent kinase 3 (CDK3, Homo sapiens, UniProt Q00526)

| SMILES | effect on | method | concentration | remaining binding [%] |
| --- | --- | --- | --- | --- |
| COc1cnc(Nc2cccc(S(N)(=O)=O)c2)nc1N1CCN(c2ccccc2)CC1 | binding | competition with immobilised ligand | 1 µM | 100 |
| CN(CCCC(F)(F)F)c1nccc(-c2cnn3ncccc23)n1 | binding | – | 1 µM | 100 |
| N#Cc1ccccc1CSc1nnc2c(n1)[nH]c1ccccc12 | binding | competition with immobilised ligand | 10 µM | 100 |
| F[C@@H]1CCN(c2nccc(-c3cnn4ncccc34)n2)C1 | binding | – | 1 µM | 100 |
| O=C(c1ccc(Nc2nccc(-c3cc4ccccc4s3)n2)cc1)N1CCC(N2CCCC2)CC1 | binding | competition with immobilised ligand | 1 µM | 98 |
| Cc1c(NC(=O)c2cc(C(N)=O)nc3cc(F)ccc23)c(C(F)(F)F)nn1Cc1ccc(C#N)cc1 | cell-free assay | competition with immobilised ligand | 1 µM | 95 |
| O=C(Nc1c[nH]nc1C(=O)NC1CCNCC1)c1cc(F)cc(F)c1 | binding | competition with immobilised ligand | 1 µM | 91 |
| O=C(NCCCN1CCOCC1)c1ccc(Nc2ncc(Cl)c(-c3ccc(Cl)s3)n2)cc1 | binding | competition with immobilised ligand | 1 µM | 44 |
| N[C@@H]1CCN(c2nccc(-c3cnn4ncccc34)n2)C1 | binding | – | 1 µM | 100 |
| O=C(NCCCN1CCOCC1)c1ccc(Nc2nccc(-c3cc4ccccc4s3)n2)cc1 | binding | competition with immobilised ligand | 1 µM | 95 |
| C[C@H]1CCN(c2nccc(-c3cnn4ncccc34)n2)C1 | binding | – | 1 µM | 86 |
| CCCOc1ccc([C@H]2[C@H](C(=O)O)[C@@H](c3ccc4c(c3)OCO4)CN2CC(=O)Nc2c(CC)cccc2CC)cc1 | cell-free assay | competition with immobilised ligand | 1 µM | 95 |
| COc1cnc(Nc2cccc(S(N)(=O)=O)c2)nc1N1CCN(c2ccccc2)C(=O)C1 | binding | competition with immobilised ligand | 1 µM | 99 |
| CCC(=O)N[C@H]1CC[C@@H](C(=O)N(C)c2ccc(-c3nc4ccccc4o3)cc2)C1 | cell-free assay | competition with immobilised ligand | 1 µM | 98 |
| CN(C)c1nccc(-c2cnc3ncccn23)n1 | binding | – | 1 µM | 79 |
| O=C1CCc2cc(Nc3cc(OC4CCOCC4)c([N+](=O)[O-])cc3Cl)ccc2N1 | cell-free assay | competition with immobilised ligand | 1 µM | 100 |
| FC(F)(F)Oc1cccc(-c2cnc3ccc(-c4ccncc4)nn23)c1 | cell-free assay | competition with immobilised ligand | 5 µM | 79 |
| C[C@H](c1cccc(C#N)c1)n1cc(Cl)cc(C(N)=O)c1=N | cell-free assay | competition with immobilised ligand | 1 µM | 100 |
| C[C@@H]1CN(c2ccc3ncc(-c4ccc5[nH]nc(C6CC6)c5c4)n3n2)C[C@H](C)O1 | binding | competition with immobilised ligand | 50 nM | 100 |
| C[C@H](c1ccnc(Nc2nc3ccc(-c4cc(N(C)C)ncn4)cc3[nH]2)c1)N1CCN(C(=O)CC(F)(F)F)CC1 | cell-free assay | competition with immobilised ligand | 0.1 µM | 100 |
| Nc1ncc2c(n1)-c1c([nH]c3ccc(C#CC4CC4)cc13)CCCC2 | binding | competition with immobilised ligand | 1 µM | 77 |
